Assay results from BindingDB's records for doi:10.1021/acs.jmedchem.0c01126 (The University of Tokyo, 2020).

What was measured:
[1] = molecular target: Putative P2Y purinoceptor 10 (Mus musculus, UniProt Q8BFU7); assay: Agonist activity at mouse P2Y10 expressed in HEK293 cells co-transfected with AP-TGFalpha/Galphaq/i1 assessed as induction of ectodomain shedding of membrane bound AP-TGFalpha after 1 hr by p-NPP substrate based microplate reader analysis
Method in brief: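 Run the same way as the GPR34 shedding assay, but with a mouse P2Y10 expression vector in HEK293 cells alongside AP-TGFα and chimeric Gα. Receptor-specific AP-TGFα release was found by subtracting the empty-vector background. EC50 and Emax came from concentration-response curves. Mean and SEM of 3−8 independent experiments.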

[2] = molecular target: Probable G-protein coupled receptor 34 (Mus musculus, UniProt Q9R1K6); assay: Agonist activity at mouse GPR34 expressed in HEK293 cells co-transfected with AP-TGFalpha/Galphaq/i1 assessed as induction of ectodomain shedding of membrane bound AP-TGFalpha after 1 hr by p-NPP substrate based microplate reader analysis
Method in brief: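 HEK293 cells transiently transfected with AP-TGFα, chimeric Gα and mouse GPR34 vectors, then treated with compound. Empty-vector cells (AP-TGFα plus chimeric Gα) served as background. Receptor-specific AP-TGFα release was taken after subtracting that background, and concentration-response curves gave EC50 and Emax. Mean and SEM of 3−8 independent experiments.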

[3] = molecular target: G protein-coupled receptor 34a (Danio rerio, UniProt Q6XCC7); assay: Agonist activity at zebrafish GPR34 type a expressed in HEK293 cells co-transfected with AP-TGFalpha/Galphaq/i1 assessed as induction of ectodomain shedding of membrane bound AP-TGFalpha after 1 hr by p-NPP substrate based microplate reader analysis
Chain of G protein-coupled receptor 34a (Q6XCC7 1-389): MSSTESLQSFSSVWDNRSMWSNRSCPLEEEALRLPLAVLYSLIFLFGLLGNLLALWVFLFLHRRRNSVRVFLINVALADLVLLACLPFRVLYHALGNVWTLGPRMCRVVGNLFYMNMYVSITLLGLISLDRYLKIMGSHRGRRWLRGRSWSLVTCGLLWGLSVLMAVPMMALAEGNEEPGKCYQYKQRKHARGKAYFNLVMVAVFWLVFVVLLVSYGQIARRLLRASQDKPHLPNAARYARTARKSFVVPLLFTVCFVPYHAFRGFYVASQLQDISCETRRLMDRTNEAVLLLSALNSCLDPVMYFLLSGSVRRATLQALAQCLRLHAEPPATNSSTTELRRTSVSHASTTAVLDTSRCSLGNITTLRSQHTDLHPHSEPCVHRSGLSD

Chain of Probable G-protein coupled receptor 34 (Q9R1K6 whole entry, the tested form may be a part): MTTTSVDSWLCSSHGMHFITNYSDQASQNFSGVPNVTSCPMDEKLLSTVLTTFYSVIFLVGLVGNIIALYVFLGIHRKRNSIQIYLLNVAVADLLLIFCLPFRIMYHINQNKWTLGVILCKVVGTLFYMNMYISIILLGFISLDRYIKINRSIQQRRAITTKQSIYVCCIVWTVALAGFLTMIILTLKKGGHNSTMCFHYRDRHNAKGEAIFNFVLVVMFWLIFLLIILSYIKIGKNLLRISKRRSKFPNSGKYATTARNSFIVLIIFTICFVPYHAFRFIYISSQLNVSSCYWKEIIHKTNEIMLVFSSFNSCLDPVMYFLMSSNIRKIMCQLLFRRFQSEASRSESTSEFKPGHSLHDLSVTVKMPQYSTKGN
Chain of Putative P2Y purinoceptor 10 (Q8BFU7 whole entry, the tested form may be a part): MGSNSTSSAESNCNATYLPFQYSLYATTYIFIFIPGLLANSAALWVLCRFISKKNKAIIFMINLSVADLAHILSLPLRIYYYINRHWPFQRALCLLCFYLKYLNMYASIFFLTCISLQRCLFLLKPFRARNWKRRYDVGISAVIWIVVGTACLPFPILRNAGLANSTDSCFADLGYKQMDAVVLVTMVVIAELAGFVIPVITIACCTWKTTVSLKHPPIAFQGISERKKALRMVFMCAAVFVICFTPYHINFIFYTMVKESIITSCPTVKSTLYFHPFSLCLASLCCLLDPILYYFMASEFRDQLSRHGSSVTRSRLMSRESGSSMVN

Structure (SMILES) | EC50 [1] | EC50 [2] | EC50 [3]
CCCCCCCC/C=C\CCCCCCCC(=O)OC[C@@H](COC)OP(=O)(O)OC[C@H](N)C(=O)O | > 3.16 µM |  | 
CCCCCCCCCCCOc1ccccc1CCC(=O)O[C@H]1CCOC[C@H]1OP(=O)(O)OC[C@H](N)C(=O)O |  | > 3.16 µM | 
CCCCCCCC/C=C\CCCCCCCC(=O)OC[C@@H](COCCC)OP(=O)(O)OC[C@H](N)C(=O)O | > 3.16 µM |  | 
COC[C@H](COC(=O)CCc1ccccc1OCc1cccc(Oc2ccccc2)c1)OP(=O)(O)OC[C@H](N)C(=O)O | > 3.16 µM |  | 
CCCCCCCC/C=C\CCCCCCCC(=O)O[C@@H](C)COP(=O)(O)OC[C@H](N)C(=O)O |  | > 3.16 µM | 
CCCCCCCC/C=C\CCCCCCCC(=O)OCCOP(=O)(O)OC[C@H](N)C(=O)O |  | > 3.16 µM | 
CCCCCCCC/C=C\CCCCCCCC(=O)OC[C@@H](COCC)OP(=O)(O)OC[C@H](N)C(=O)O | > 3.16 µM |  | 
CCCCCCCC/C=C\CCCCCCCC(=O)OC[C@H](COC)OP(=O)(O)OC[C@H](N)C(=O)O | > 3.16 µM |  | 
CCOC[C@H](COC(=O)CCc1ccccc1OCc1cccc(Oc2ccccc2)c1)OP(=O)(O)OC[C@H](N)C(=O)O | > 3.16 µM |  | > 3.16 µM
CCCCCCCCCCCOc1ccccc1CCC(=O)O[C@H]1COCC[C@@H]1OP(=O)(O)OC[C@H](N)C(=O)O |  | > 3.16 µM | 
